Assays:
[1] = Partition coefficient, log P at pH 7.4; format: physicochemical; conditions: octanol/water
Method in brief: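 Octanol/PBS shake-flask: 20 µL radiolabeled tracer in saline added to 0.5 mL each 1-octanol and PBS (pH 6.4, 7.0, 7.4, 8.4); vortexed 1 min, centrifuged 5 min; 20 µL of each layer weighed and 18F gamma-counted (400-550 keV). log P = log10(counts per g octanol / counts per g water).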

RG2 [2] = test: Uptake in HSV1 thymidine kinase expressing rat RG2TK+ cells; format: ADME, cell-based
Method in brief: (§1)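 Paired time-course uptake over 120 min in HSV1-tk transduced RG2TK+ and wild-type RG2 cells. Medium held 18F tracer (10 kBq/mL) with [3H]TdR (3.7 kBq/mL) and [14C]FIAU (0.37 kBq/mL) as references. 18F gamma-counted at once, 3H/14C by liquid scintillation 24-36 h later. Net accumulation rate, (mL medium/min)/g cells, taken from slope of (dpm/g cells)/(dpm/mL medium) vs time and normalized to TdR.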

RG2 [3] = test: Uptake in rat RG2 cells; format: ADME, cell-based; method in brief: as §1
RG2 [4] = test: Ratio of uptake in rat RG2TK+ cells to RG2 cells; format: ADME, cell-based; method in brief: as §1

| SMILES | logD [1] | Drug uptake (RG2 [2]) | Drug uptake (RG2 [3]) | Ratio (RG2 [4]) |
| --- | --- | --- | --- | --- |
| O=c1[nH]c(=O)n([C@@H]2O[C@H](CO)[C@@H](O)[C@@H]2[18F])cc1/C=C/Br | 1.02 | 35 µL/min/mg | -1 µL/min/mg |  |
| O=c1[nH][14c](=O)n([C@@H]2O[C@H](CO)[C@@H](O)[C@@H]2F)cc1I | -0.1 | 274 µL/min/mg | 48 µL/min/mg | 5.7 |
| Nc1nc(O)c2ncn(COC(CO)C[18F])c2n1 (stereo not drawn) |  | 7.7 µL/min/mg | 0.4 µL/min/mg | 19 |
| O=c1[nH]c(=O)n([C@@H]2O[C@H](CO)[C@@H](O)[C@@H]2[18F])cc1C(F)(F)F | 0.03 | 51 µL/min/mg | 4 µL/min/mg | 13 |
| CCCc1cn([C@@H]2O[C@H](CO)[C@@H](O)[C@@H]2[18F])c(=O)[nH]c1=O | 0.5 | 14 µL/min/mg | -1 µL/min/mg |  |
| Nc1nc(=O)c2ncn(CCC(CO)C[18F])c2[nH]1 (stereo not drawn) |  | 22 µL/min/mg | 3.2 µL/min/mg | 6.9 |
| O=c1[nH]c(=O)n([C@@H]2O[C@H](CO)[C@@H](O)[C@@H]2F)cc1CC[18F] |  | 290 µL/min/mg | 0.53 µL/min/mg | 550 |
